IC50 and Activity data for eight compounds are collected here from ChEMBL document CHEMBL1147407, “The design and synthesis of novel inhibitors of NADH:ubiquinone oxidoreductase” (Bioorg Med Chem Lett, 2004).

As a reminder, the IC50 is the concentration that gives 50% inhibition. Read a low IC50 as higher potency.

The nature of experiment [1]: Inhibition of NADH:ubiquinone oxidoreductase from house fly (Musca domestica) flight muscles. It is filed as tissue-based, Muscle tissue. The procedure, abridged: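 House fly flight-muscle complex I. Activity was measured as NADH oxidation, followed photometrically at 340 nm, with n-decylubiquinone as the electron acceptor.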
Another experiment relates to Tetranychus urticae. Briefly: Acaricidal activity of a compound (300 p.p.m.) was evaluated against Tetranychus urticae infected on bean plants. It is filed as functional.

`CC(C)(C)c1ccc(CSc2cc(=O)c3ccccc3o2)cc1` returned an IC50 in experiment [1] of 500 nM. This compound also displayed an Activity in the experiment on Tetranychus urticae of 0%.
`Cc1c(SCCc2ccc(C(C)(C)C)cc2)oc2ccccc2c1=O`: in experiment [1], the IC50 amounted to 10 nM. In addition, the Activity with Tetranychus urticae amounted to 80%.
`CC(C)(C)c1ccc(CSc2oc3ccccc3c(=O)c2Cl)cc1`: the IC50 in experiment [1] came to 6 nM. This compound also yielded an Activity in the experiment on Tetranychus urticae of 50%.
In experiment [1], `CCc1c(SCc2ccc(C(C)(C)C)cc2)oc2ccccc2c1=O` showed an IC50 of over 200 nM. Further, the Activity in the experiment on Tetranychus urticae was 0%.
The compound `Cc1c(NCCc2ccc(C(C)(C)C)cc2)oc2ccccc2c1=O` gave an IC50 in experiment [1] of 200 nM. The Activity with Tetranychus urticae is reported as 0%.
The like results for `Cc1c(S(=O)(=O)Cc2ccc(C(C)(C)C)cc2)oc2ccccc2c1=O` were, in that order, 160 nM and 0%.
The compound `Cc1c(SCc2ccc(C(C)(C)C)cc2)oc2ccccc2c1=O` registered an IC50 in experiment [1] of 8 nM. This compound returned an Activity in the experiment on Tetranychus urticae of 100%.
Compound `Cc1c(NCc2ccc(C(C)(C)C)cc2)oc2ccccc2c1=O` came in with an IC50 in experiment [1] of 20 nM. In the experiment with Tetranychus urticae, this compound had an Activity of 0%.
